Experimental data: ChEMBL document CHEMBL1268908, “Design, synthesis, radiolabeling, and in vivo evaluation of carbon-11 labeled N-[2-[4-(3-cyanopyridin-2-yl)piperazin-1-yl]ethyl]-3-methoxybenzamide, a potential positron emission tomography tracer for the dopamine D(4) receptors” (J Med Chem, 2010)

Experiments:
Assay type in all cases: ADME, organism-based, Macaca mulatta
[1] = Biodistribution in rhesus monkey retina at 150.3 MBq, iv after 87.5 mins; settings: in vivo
[2] = Biodistribution in rhesus monkey cerebellum at 150.3 MBq, iv after 2.25 mins; settings: in vivo, 135 s
How it was run: (§1)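 Male rhesus monkey under ketamine (10 mg/kg im) with head fixation. After a 20 min 68Ge-68Ga transmission scan, the [11C]-labelled tracer in saline (pH 7.4) was injected iv, at 2.9 TBq/μmol specific radioactivity at injection. A dynamic 3D PET scan followed over 90 min (6×0.5, 7×1, 20×2, 8×5 min frames). Regions were defined on T1-weighted 1.5 T MRI, and uptake is given as %ID/mL.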

[3] = Biodistribution in rhesus monkey retina at 150.3 MBq, iv after 2.75 mins; settings: in vivo, 165 s
[4] = Biodistribution in rhesus monkey retina at 150.3 MBq, iv after 2.25 mins; settings: in vivo, 135 s
[5] = Biodistribution in rhesus monkey occipital lobe at 150.3 MBq, iv after 37 mins; settings: in vivo
How it was run: (§2)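 Male rhesus monkey under ketamine 10 mg/kg im, head fixed; 20 min 68Ge-68Ga transmission scan, then 90 min dynamic 3D PET (6×0.5, 7×1, 20×2, 8×5 min frames) after iv [11C]-labelled tracer in saline, specific radioactivity about 2.9 TBq/μmol at injection. Regions defined on T1-weighted MRI; uptake expressed as % injected dose per mL.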

[6] = Biodistribution in rhesus monkey cingulate cortex at 150.3 MBq, iv after 41 mins; settings: in vivo; how it was run: as §1
Hippocampus [7] = test: Biodistribution in rhesus monkey hippocampus at 150.3 MBq, iv after 0.75 mins; settings: in vivo, 45 s
How it was run: (§3)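 Single male rhesus monkey anesthetized with ketamine 10 mg/kg im, head fixed. Attenuation correction by 20 min 68Ge-68Ga transmission scan. [11C]-tracer in saline (pH 7.4) given iv, specific radioactivity 2.9 TBq/μmol at injection. Dynamic 3D PET emission scan over 90 min in frames of 0.5 to 5 min. MRI T1 images used to define VOIs. Uptake expressed as […].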

[8] = Biodistribution in rhesus monkey entorhinal cortex at 150.3 MBq, iv after 39 mins; settings: in vivo, 0.65 h; how it was run: as §3
Striatum [9] = test: Biodistribution in rhesus monkey striatum at 150.3 MBq, iv after 87.5 mins; settings: in vivo
[10] = Biodistribution in rhesus monkey cingulate cortex at 150.3 MBq, iv after 7.5 mins; settings: in vivo, 0.125 h; how it was run: as §3
[11] = Biodistribution in rhesus monkey occipital lobe at 150.3 MBq, iv after 67.5 mins; settings: in vivo, 1.125 h
[12] = Biodistribution in rhesus monkey entorhinal cortex at 150.3 MBq, iv after 52.5 mins; settings: in vivo, 0.875 h; how it was run: as §3
Hippocampus [13] = test: Biodistribution in rhesus monkey hippocampus at 150.3 MBq, iv after 31 mins; settings: in vivo; how it was run: as §2
[14] = Biodistribution in rhesus monkey cingulate cortex at 150.3 MBq, iv after 29 mins; settings: in vivo; how it was run: as §1
Hippocampus [15] = test: Biodistribution in rhesus monkey hippocampus at 150.3 MBq, iv after 7.5 mins; settings: in vivo, 0.125 h; how it was run: as §2
[16] = Biodistribution in rhesus monkey cingulate cortex at 150.3 MBq, iv after 72.5 mins; settings: in vivo; how it was run: as §3
[17] = Biodistribution in rhesus monkey retina at 150.3 MBq, iv after 19 mins; settings: in vivo
[18] = Biodistribution in rhesus monkey cerebellum at 150.3 MBq, iv after 37 mins; settings: in vivo; how it was run: as §1
Hippocampus [19] = test: Biodistribution in rhesus monkey hippocampus […], iv after 17 mins; settings: in vivo, in the assay text read “150.3 MBq” for “170.3 MBq”; how it was run: as §2
[20] = Biodistribution in rhesus monkey entorhinal cortex at 150.3 MBq, iv after 23 mins; settings: in vivo; how it was run: as §3
Striatum [21] = test: Biodistribution in rhesus monkey striatum at 150.3 MBq, iv after 39 mins; settings: in vivo, 0.65 h
[22] = Biodistribution in rhesus monkey cingulate cortex at 150.3 MBq, iv after 77.5 mins; settings: in vivo; how it was run: as §3
Striatum [23] = test: Biodistribution in rhesus monkey striatum at 150.3 MBq, iv after 6.5 mins; settings: in vivo
Striatum [24] = test: Biodistribution in rhesus monkey striatum at 150.3 MBq, iv after 49 mins; settings: in vivo
[25] = Biodistribution in rhesus monkey entorhinal cortex at 150.3 MBq, iv after 1.75 mins; settings: in vivo, 105 s; how it was run: as §3
[26] = Biodistribution in rhesus monkey retina at 150.3 MBq, iv after 57.5 mins; settings: in vivo
[27] = Biodistribution in rhesus monkey occipital lobe at 150.3 MBq, iv after 3.5 mins; settings: in vivo; how it was run: as §2
Hippocampus [28] = test: Biodistribution in rhesus monkey hippocampus at 150.3 MBq, iv after 62.5 mins; settings: in vivo; how it was run: as §2
[29] = Biodistribution in rhesus monkey entorhinal cortex at 150.3 MBq, iv after 45 mins; settings: in vivo, 0.75 h; how it was run: as §3
[30] = Biodistribution in rhesus monkey cerebellum at 150.3 MBq, iv after 31 mins; settings: in vivo; how it was run: as §1
[31] = Biodistribution in rhesus monkey cingulate cortex at 150.3 MBq, iv after 23 mins; settings: in vivo; how it was run: as §1
Striatum [32] = test: Biodistribution in rhesus monkey striatum at 150.3 MBq, iv after 4.5 mins; settings: in vivo, 0.075 h
[33] = Biodistribution in rhesus monkey occipital lobe at 150.3 MBq, iv after 87.5 mins; settings: in vivo
[34] = Biodistribution in rhesus monkey entorhinal cortex at 150.3 MBq, iv after 47 mins; settings: in vivo; how it was run: as §3
Hippocampus [35] = test: Biodistribution in rhesus monkey hippocampus at 150.3 MBq, iv after 9.5 mins; settings: in vivo; how it was run: as §2
[36] = Biodistribution in rhesus monkey retina at 150.3 MBq, iv after 29 mins; settings: in vivo
[37] = Biodistribution in rhesus monkey retina at 150.3 MBq, iv after 82.5 mins; settings: in vivo, 1.375 h
[38] = Biodistribution in rhesus monkey retina at 150.3 MBq, iv after 77.5 mins; settings: in vivo
[39] = Biodistribution in rhesus monkey retina at 150.3 MBq, iv after 33 mins; settings: in vivo, 0.55 h
[40] = Biodistribution in rhesus monkey cerebellum at 150.3 MBq, iv after 21 mins; settings: in vivo, 0.35 h; how it was run: as §1
[41] = Biodistribution in rhesus monkey cerebellum at 150.3 MBq, iv after 77.5 mins; settings: in vivo; how it was run: as §1
[42] = Biodistribution in rhesus monkey entorhinal cortex at 150.3 MBq, iv after 27 mins; settings: in vivo, 0.45 h; how it was run: as §3
Striatum [43] = test: Biodistribution in rhesus monkey striatum at 150.3 MBq, iv after 21 mins; settings: in vivo, 0.35 h
[44] = Biodistribution in rhesus monkey retina at 150.3 MBq, iv after 13 mins; settings: in vivo
[45] = Biodistribution in rhesus monkey retina at 150.3 MBq, iv after 41 mins; settings: in vivo
[46] = Biodistribution in rhesus monkey occipital lobe at 150.3 MBq, iv after 11 mins; settings: in vivo; how it was run: as §2
[47] = Biodistribution in rhesus monkey cerebellum at 150.3 MBq, iv after 5.5 mins; settings: in vivo; how it was run: as §1

[11CH3]Oc1cccc(C(=O)NCCN2CCN(c3ncccc3C#N)CC2)c1
Drug uptake [1]: 52.04 kBq/ml | Drug uptake [2]: 44.35 kBq/ml | Drug uptake [3]: 37.33 kBq/ml | Drug uptake [4]: 36.9 kBq/ml | Drug uptake [5]: 11.24 kBq/ml | Drug uptake [6]: 10.93 kBq/ml | Drug uptake (Hippocampus [7]): 57.7053 kBq/ml | Drug uptake [8]: 13.49 kBq/ml | Drug uptake (Striatum [9]): 8.125 kBq/ml | Drug uptake [10]: 32.75 kBq/ml | Drug uptake [11]: 7.697 kBq/ml | Drug uptake [12]: 9.01 kBq/ml | Drug uptake (Hippocampus [13]): 14.91 kBq/ml | Drug uptake [14]: 15.04 kBq/ml | Drug uptake (Hippocampus [15]): 34.09 kBq/ml | Drug uptake [16]: 9.513 kBq/ml | Drug uptake [17]: 53.57 kBq/ml | Drug uptake [18]: 11.56 kBq/ml | Drug uptake (Hippocampus [19]): 19.15 kBq/ml | Drug uptake [20]: 16.74 kBq/ml | Drug uptake (Striatum [21]): 11.52 kBq/ml | Drug uptake [22]: 9.3 kBq/ml | Drug uptake (Striatum [23]): 36.37 kBq/ml | Drug uptake (Striatum [24]): 10.09 kBq/ml | Drug uptake [25]: 39.28 kBq/ml | Drug uptake [26]: 55.05 kBq/ml | Drug uptake [27]: 37.15 kBq/ml | Drug uptake (Hippocampus [28]): 8.242 kBq/ml | Drug uptake [29]: 10.89 kBq/ml | Drug uptake [30]: 13.26 kBq/ml | Drug uptake [31]: 17.4 kBq/ml | Drug uptake (Striatum [32]): 42.26 kBq/ml | Drug uptake [33]: 7.721 kBq/ml | Drug uptake [34]: 11.44 kBq/ml | Drug uptake (Hippocampus [35]): 30.28 kBq/ml | Drug uptake [36]: 56.95 kBq/ml | Drug uptake [37]: 52.3 kBq/ml | Drug uptake [38]: 50.63 kBq/ml | Drug uptake [39]: 57.47 kBq/ml | Drug uptake [40]: 16.76 kBq/ml | Drug uptake [41]: 8.009 kBq/ml | Drug uptake [42]: 14.48 kBq/ml | Drug uptake (Striatum [43]): 18.62 kBq/ml | Drug uptake [44]: 50.22 kBq/ml | Drug uptake [45]: 57.19 kBq/ml | Drug uptake [46]: 21.64 kBq/ml | Drug uptake [47]: 33.43 kBq/ml
